From ChEMBL document CHEMBL4706601, “The endocannabinoid system dual-target ligand N-cycloheptyl-1,2-dihydro-5-bromo-1-(4-fluorobenzyl)-6-methyl-2-oxo-pyridine-3-carboxamide improves disease severity in a mouse model of multiple sclerosis” (Eur J Med Chem, 2020)
Activity calls are given as the source filed them.

Legend:
[1] = biological target: T1, Cannabinoid receptor 2 (Homo sapiens, UniProt P34972); test: Agonist activity at human CB2R expressed in CHO cell membranes after 90 mins by [35S]GTPgammaS assay; assay type: functional, Membrane
T1 sequence (P34972 whole entry): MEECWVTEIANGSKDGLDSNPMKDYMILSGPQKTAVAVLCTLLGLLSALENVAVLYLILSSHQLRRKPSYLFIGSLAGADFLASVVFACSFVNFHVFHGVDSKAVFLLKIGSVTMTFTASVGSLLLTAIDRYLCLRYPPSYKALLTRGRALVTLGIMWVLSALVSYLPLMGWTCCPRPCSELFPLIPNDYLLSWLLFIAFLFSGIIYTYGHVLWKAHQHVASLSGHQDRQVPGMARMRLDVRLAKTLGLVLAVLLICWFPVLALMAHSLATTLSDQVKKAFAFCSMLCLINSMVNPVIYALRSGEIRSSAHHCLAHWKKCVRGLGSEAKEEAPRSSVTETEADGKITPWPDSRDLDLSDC
How it was run: (§1)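 In-house CHO membranes expressing hCB1 or hCB2 (10 µg) in 50 mM Tris-HCl, 3 mM MgCl2, 0.2 mM EDTA, 100 mM NaCl, 0.5% fatty-acid-free BSA, pH 7.4, with 10 μM GDP and 0.1 nM [35S]GTPγS. Incubated 90 min at 30 °C; antagonist pre-incubated 30 min. Nonspecific binding with 10 μM GTPγS; bound label by filtration and counting; ≥3 experiments in triplicate.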

[2] = biological target: T2, Cannabinoid receptor 1 (Homo sapiens, UniProt P21554); test: Displacement of [3H]CP55940 from recombinant human CB1R expressed in CHO cell membranes incubated for 90 mins; set-up: species or system Membrane
T2 sequence (P21554 whole entry): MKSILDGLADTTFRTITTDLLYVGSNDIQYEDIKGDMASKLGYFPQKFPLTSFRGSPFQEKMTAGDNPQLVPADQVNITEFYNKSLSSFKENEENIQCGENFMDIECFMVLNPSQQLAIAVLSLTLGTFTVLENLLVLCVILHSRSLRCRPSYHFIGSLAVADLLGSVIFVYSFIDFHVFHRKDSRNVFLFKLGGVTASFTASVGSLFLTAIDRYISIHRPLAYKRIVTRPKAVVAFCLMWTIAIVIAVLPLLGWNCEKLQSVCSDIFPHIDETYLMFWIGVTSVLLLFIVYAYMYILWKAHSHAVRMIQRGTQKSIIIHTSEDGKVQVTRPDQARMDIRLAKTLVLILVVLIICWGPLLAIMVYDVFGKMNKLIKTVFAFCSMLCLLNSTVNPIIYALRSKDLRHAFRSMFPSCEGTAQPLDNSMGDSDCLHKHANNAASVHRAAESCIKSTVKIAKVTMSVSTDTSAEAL

[3] = biological target: T3, Fatty-acid amide hydrolase 1 (Homo sapiens, UniProt O00519); test: Inhibition of FAAH in human U937 cells using [ethanolamine-1-3H]AEA as substrate preincubated for 15 mins followed by substrate addition and measured after 15 mins by liquid scintillation spectroscopy; assay type: cell-based, U-937
T3 sequence (O00519 whole entry): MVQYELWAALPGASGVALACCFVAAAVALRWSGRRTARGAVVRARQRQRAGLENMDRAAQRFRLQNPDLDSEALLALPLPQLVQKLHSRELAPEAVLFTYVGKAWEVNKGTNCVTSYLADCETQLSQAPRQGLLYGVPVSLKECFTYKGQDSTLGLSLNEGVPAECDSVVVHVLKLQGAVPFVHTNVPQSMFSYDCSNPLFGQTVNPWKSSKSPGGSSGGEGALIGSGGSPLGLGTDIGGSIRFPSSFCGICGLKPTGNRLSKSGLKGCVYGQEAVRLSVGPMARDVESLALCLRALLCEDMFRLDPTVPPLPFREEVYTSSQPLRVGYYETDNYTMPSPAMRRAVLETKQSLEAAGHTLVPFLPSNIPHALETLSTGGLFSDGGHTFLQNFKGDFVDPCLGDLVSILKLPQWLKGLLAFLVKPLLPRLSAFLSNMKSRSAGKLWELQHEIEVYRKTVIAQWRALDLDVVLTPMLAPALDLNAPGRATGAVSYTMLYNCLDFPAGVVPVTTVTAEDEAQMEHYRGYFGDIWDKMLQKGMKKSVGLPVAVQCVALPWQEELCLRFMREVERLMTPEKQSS
How it was run: (§2)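 Intact U937 cells, 10^6 per condition, pre-incubated with compound 15 min at 37 °C with shaking (screen at 10 μM; full curves for hits). Substrate: 1 μM AEA with 1 nM [3H]AEA (FAAH) or 10 μM 2-OG with 5 nM [3H]2-OG (MAGL), 15 min at 37 °C. Stopped with CHCl3:MeOH 1:1, aqueous tritium counted; mean ± SD, ≥3 experiments in triplicate.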

[4] = biological target: T1, Cannabinoid receptor 2; test: Displacement of [3H]CP55940 from recombinant human CB2R expressed in CHO cell membranes incubated for 90 mins; set-up: species or system Membrane
[5] = biological target: T2, Cannabinoid receptor 1; test: Agonist activity at human CB1R expressed in CHO cell membranes after 90 mins by [35S]GTPgammaS assay; assay type: functional, Membrane; how it was run: as §1
[6] = biological target: T4, Lysophosphatidylserine lipase ABHD12 (Homo sapiens, UniProt Q8N2K0); test: Inhibition of human ABHD12 expressed in HEK293 cells using 2-OG as substrate preincubated for 30 mins followed by substrate addition and measured after 5 mins by liquid scintillation spectroscopy; assay type: cell-based
T4 sequence (Q8N2K0 whole entry): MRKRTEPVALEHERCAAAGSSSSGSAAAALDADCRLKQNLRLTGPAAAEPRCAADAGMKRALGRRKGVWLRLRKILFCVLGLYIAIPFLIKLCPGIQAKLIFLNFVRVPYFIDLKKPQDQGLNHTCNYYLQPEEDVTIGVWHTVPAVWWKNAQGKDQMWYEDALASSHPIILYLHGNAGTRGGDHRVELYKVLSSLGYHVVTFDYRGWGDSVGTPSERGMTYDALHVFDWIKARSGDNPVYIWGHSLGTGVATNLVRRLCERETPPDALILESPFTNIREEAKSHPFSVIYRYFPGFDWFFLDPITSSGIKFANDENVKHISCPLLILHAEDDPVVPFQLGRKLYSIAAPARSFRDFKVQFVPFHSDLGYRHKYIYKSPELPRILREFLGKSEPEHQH
How it was run: (§3)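 Homogenates (40 µg) from HEK293 stably expressing hABHD6 or hABHD12 pre-incubated with compound 30 min at 37 °C in […], 0.1% BSA, pH 7.6; then 10 μM 2-OG for 5 min at 37 °C. Aqueous phase tritium counted after CHCl3:MeOH stop; no-enzyme blanks and non-transfected HEK293 hydrolysis subtracted. Controls WWL70 10 μM, THL 20 μM.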

[7] = biological target: T5, Monoglyceride lipase (Homo sapiens, UniProt Q99685); test: Inhibition of MAGL in human U937 cells using [glycerol-1,2,3-3H]2-OG as substrate preincubated for 15 mins followed by substrate addition and measured after 15 mins by liquid scintillation spectroscopy; assay type: cell-based, U-937; how it was run: as §2
T5 sequence (Q99685 whole entry): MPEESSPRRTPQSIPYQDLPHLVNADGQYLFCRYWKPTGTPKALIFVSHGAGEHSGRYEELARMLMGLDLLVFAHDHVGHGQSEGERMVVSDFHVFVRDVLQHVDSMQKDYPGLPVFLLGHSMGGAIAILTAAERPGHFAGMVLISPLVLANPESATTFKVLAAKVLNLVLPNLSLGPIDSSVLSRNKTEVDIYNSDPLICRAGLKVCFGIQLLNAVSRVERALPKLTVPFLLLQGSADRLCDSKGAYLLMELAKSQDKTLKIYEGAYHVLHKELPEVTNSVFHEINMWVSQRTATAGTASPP

[8] = biological target: T6, Monoacylglycerol lipase ABHD6 (Homo sapiens, UniProt Q9BV23); test: Inhibition of human ABHD6 expressed in HEK293 cells using 2-OG as substrate preincubated for 30 mins followed by substrate addition and measured after 5 mins by liquid scintillation spectroscopy; assay type: cell-based; how it was run: as §3
T6 sequence (Q9BV23 whole entry): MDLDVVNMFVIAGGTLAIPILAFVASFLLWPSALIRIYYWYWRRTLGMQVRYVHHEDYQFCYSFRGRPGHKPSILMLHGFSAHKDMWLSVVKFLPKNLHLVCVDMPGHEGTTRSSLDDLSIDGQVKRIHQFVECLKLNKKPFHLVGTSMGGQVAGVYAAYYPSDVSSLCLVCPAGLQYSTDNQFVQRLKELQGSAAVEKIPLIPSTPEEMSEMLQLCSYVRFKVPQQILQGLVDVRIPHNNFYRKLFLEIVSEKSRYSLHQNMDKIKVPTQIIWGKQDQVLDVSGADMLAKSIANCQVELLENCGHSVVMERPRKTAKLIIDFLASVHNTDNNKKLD

[9] = species on record: Homo sapiens; test: Selectivity index, ratio of Ki for human CB1R expressed in CHO cell membranes to Ki for human CB2R expressed in CHO cell membranes; assay type: cell-based
[10] = biological target: T1, Cannabinoid receptor 2; test: Inverse agonist activity at human CB2R expressed in CHO cell membranes after 90 mins by [35S]GTPgammaS assay; assay type: functional, Membrane; how it was run: as §1
[11] = biological target: T2, Cannabinoid receptor 1; test: Antagonist activity at human CB1R expressed in CHO cell membranes preincubated for 30 mins followed by GTPgammaS addition and measured after 90 mins by [35S]GTPgammaS assay; assay type: functional, Membrane; how it was run: as §1
[12] = test system: Mus musculus; test: In vivo agonist activity at CB1R in BALB/c mouse assessed as induction of analgesia at 5 mg/kg, ip measured after 1 hr by hotplate test; assay type: functional, organism-based
How it was run: (§4)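 BALB/c mice given 5 mg/kg i.p. in DMSO (20 µL), tested 1 h later. Rectal temperature change from basal; catalepsy by bar test (4 cm bar, 120 s cut-off); locomotion by rotarod latency to fall at 4 rpm (120 s cut-off, 3 trials); analgesia by hot plate at 54-56 °C, first paw lick or shake. n = 5-20 per group.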

[13] = test system: Mus musculus; test: In vivo agonist activity at CB1R in BALB/c mouse assessed as catalpesy-like behaviour by measuring increase in immobility time at 5 mg/kg, ip measured after 1 hr by bar test; assay type: functional, organism-based; how it was run: as §4
[14] = test system: Mus musculus; test: In vivo agonist activity at CB1R in BALB/c mouse assessed as reduction in spontaneous locomotion at 5 mg/kg, ip measured after 1 hr by rotarod test; assay type: functional, organism-based; how it was run: as §4
[15] = test system: Mus musculus; test: In vivo agonist activity at CB1R in BALB/c mouse assessed as reduction in body temperature at 5 mg/kg, ip measured after 1 hr by tetrad test; assay type: functional, organism-based; how it was run: as §4

SMILES | EC50 [1] | Ki [2] | IC50 [3] | Ki [4] | EC50 [5] | IC50 [6] | IC50 [7] | IC50 [8] | Ratio Ki [9] | EC50 [10] | EC50 [11] | Activity [12] | Activity [13] | Activity [14] | Activity [15]
Cc1nc(OCc2ccc(F)cc2)c(C(=O)NC2CCCCCC2)cc1Br | 31.6 nM | 76.1 nM | > 10000 nM | 1.5 nM | 586 nM | 2100 nM | > 10000 nM | > 10000 nM |  |  |  |  |  |  | 
Cc1c(Cl)cc(C(=O)NC2CCCCCC2)c(=O)n1Cc1ccc(F)cc1 | 3.3 nM | 3.7 nM | 5900 nM | 4.3 nM | 1.12 nM | > 10000 nM | > 10000 nM | > 10000 nM | 0.86 |  |  |  |  |  | 
Cc1ccc(C(=O)NC2CCCCCC2)c(=O)n1Cc1ccc(F)cc1 | 4.15 nM | 37.7 nM | > 10000 nM | 4.7 nM | 40.4 nM | > 10000 nM | > 10000 nM | > 10000 nM |  |  |  |  |  |  | 
CO[C@@H]1O[C@H](CNC(=O)c2cc(Br)c(C)n(Cc3ccc(F)cc3)c2=O)[C@H](O)[C@H](O)[C@H]1O |  | > 10000 nM | > 10000 nM | > 10000 nM |  | > 10000 nM | > 10000 nM | > 10000 nM |  |  |  |  |  |  | 
Cc1c(Br)cc(C(=O)NC2CCNCC2)c(=O)n1Cc1ccc(F)cc1 |  | > 10000 nM | > 10000 nM | > 10000 nM |  | > 10000 nM | > 10000 nM | > 10000 nM |  |  |  |  |  |  | 
Cc1c(-c2ccccc2)cc(C(=O)NC2CCCCCC2)c(=O)n1Cc1ccc(F)cc1 |  | 176 nM | 560 nM | 5.7 nM |  | > 10000 nM | > 10000 nM | > 10000 nM |  | 17 nM | 0.36 nM | inactive | inactive | inactive | inactive
